The source made the active and inactive calls.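 How the source made its calls: active means nuclear translocation activity above 50% at 5 µM, with a well cell count of 50 or more; inconclusive means wells under 50 cells across six images, flagged as toxic; inactive means the rest.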
System: HeLa beta-catenin nuclear translocation, immunofluorescence imaging
Test: beta-catenin nuclear localization change in HeLa – imaging, HeLa cells, immunofluorescence, high-content, primary screen (AID 1665)
Outline: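 Assay system: human HeLa cells, native beta-catenin; doses: 5 µM primary, 0.02–20 µM confirmation; incubation: compound treatment 24 h, 37°C, 5% CO2; technique: fluorescence imaging of beta-catenin antibody stain plus DAPI; measure: % activation, nuclear-to-cytoplasmic median beta-catenin signal ratio per cell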

Q: Which EC50, beta-catenin nuclear translocation induction (lower = more potent) does the source give for `CCN1C(c2ccccc2)=C(c2ccccc2)S/C1=C/C=C1\SC(=S)N(C)C1=O` here?
A: 0.56 µM

Q: With `CC[n+]1c(/C=C/C=C/N(C(C)=O)c2ccccc2)sc2ccccc21` as the compound, how does the EC50, beta-catenin nuclear translocation induction (lower = more potent) read?
A: 8.42 µM

Q: Which EC50, beta-catenin nuclear translocation induction (lower = more potent) does the source give for `Cn1c(O)c(/C=C/C=Nc2ccccc2)c(=O)n(C)c1=S` here?
A: > 20 µM (inactive)

Q: `O=C1NC(=O)C(=C/C=C/c2coc3ccc(Br)cc3c2=O)C(=O)N1` was tested. Which EC50, beta-catenin nuclear translocation induction (lower = more potent) did it give?
A: > 20 µM (inactive)

Q: With `Cc1ccc(NC(=O)Nc2ccnc(-c3cccnc3)n2)cc1` as the compound, how does the EC50, beta-catenin nuclear translocation induction (lower = more potent) read?
A: > 20 µM (inactive)

Q: Which EC50, beta-catenin nuclear translocation induction (lower = more potent) does the source give for `CN1\C(=C/C=C/C=C/C=[N+](C)C)C(C)(C)c2ccccc21` here?
A: 9.2 µM

Q: `CCN1/C(=C/c2ccc3cc(C)ccc3[n+]2C)Sc2ccc3sccc3c21` was tested. Which EC50, beta-catenin nuclear translocation induction (lower = more potent) did it give?
A: > 20 µM (inactive)

Q: With `C=CCC1C=C(Cc2ccccc2)CC(CC=C)N1` (stereo not given) as the compound, how does the EC50, beta-catenin nuclear translocation induction (lower = more potent) read?
A: > 20 µM (inactive)

Q: `COc1ccc2nc3c(cc2c1)c(NC(=O)c1cccs1)nn3CC(C)C` was tested. Which EC50, beta-catenin nuclear translocation induction (lower = more potent) did it give?
A: > 20 µM (inactive)

Q: `Cn1c(-c2ccccc2)cc2c3no[n+]([O-])c3ccc21` was tested. Which EC50, beta-catenin nuclear translocation induction (lower = more potent) did it give?
A: > 20 µM (inactive)

Q: How did the EC50, beta-catenin nuclear translocation induction (lower = more potent) turn out when `CCC(/C=C1\Sc2ccc(OC)cc2N1CC)=C\c1sc2ccc(OC)cc2[n+]1CCCS(=O)(=O)[O-]` was run?
A: 4.19 µM

Q: `Cc1ccc2nc(/C(C#N)=C\c3ccc([N+](=O)[O-])o3)[nH]c2c1` was tested. Which EC50, beta-catenin nuclear translocation induction (lower = more potent) did it give?
A: 9.06 µM

Q: For `Oc1c(/C=C/C=C/C=Nc2ccccc2)sc(=S)n1Cc1ccccc1`, which EC50, beta-catenin nuclear translocation induction (lower = more potent) is on record?
A: > 20 µM (inactive)

Q: How did the EC50, beta-catenin nuclear translocation induction (lower = more potent) turn out when `CCN1C(=O)/C(=C/C=C2/Sc3ccccc3N2CCO)SC1=S` was run?
A: > 20 µM (inactive)

Q: With `CC1=CC(C)C(COC(N)=O)(COC(N)=O)C(C)C1` (stereo not given) as the compound, how does the EC50, beta-catenin nuclear translocation induction (lower = more potent) read?
A: 4.49 µM

Q: With `O=C(CSc1ncnc2nc[nH]c12)NCCc1ccccc1` as the compound, how does the EC50, beta-catenin nuclear translocation induction (lower = more potent) read?
A: 1.75 µM

Q: How did the EC50, beta-catenin nuclear translocation induction (lower = more potent) turn out when `COC(=O)c1[nH]c2ccc(Br)cc2c1NC(=O)CN1CCN(C2CCCCC2)CC1` was run?
A: 3.85 µM

Q: How did the EC50, beta-catenin nuclear translocation induction (lower = more potent) turn out when `C=CC[C@H]1CC(Cc2ccccc2)=C[C@H](CC=C)N1` was run?
A: 0.77 µM

Q: `CCOC(=O)N1CCN(C(=O)c2cc(-c3ccc(OCC)cc3)nc3ccccc23)CC1` was tested. Which EC50, beta-catenin nuclear translocation induction (lower = more potent) did it give?
A: 2.06 µM

Q: With `CCC(/C=C1\Sc2ccc(OC)cc2N1CCO)=C\c1sc2ccc(OC)cc2[n+]1CCO` as the compound, how does the EC50, beta-catenin nuclear translocation induction (lower = more potent) read?
A: > 20 µM (inactive)

Q: For `CCN1/C(=C/C=C/C=C/c2sc3ccccc3[n+]2CC)Sc2ccccc21`, which EC50, beta-catenin nuclear translocation induction (lower = more potent) is on record?
A: 3.73 µM

Q: Which EC50, beta-catenin nuclear translocation induction (lower = more potent) does the source give for `O=c1ccc2[n+]([O-])c3ccc(O)cc3oc-2c1` here?
A: 7.27 µM

Q: For `CCN(CC)c1ccc(/C=C/c2cc(-c3ccccc3)c3ccccc3n2)cc1`, which EC50, beta-catenin nuclear translocation induction (lower = more potent) is on record?
A: 2.56 µM

Q: Which EC50, beta-catenin nuclear translocation induction (lower = more potent) does the source give for `Cn1c2ccccc2c(=O)c2c(=O)n(Cc3ccco3)c(COc3ccccc3)nc21` here?
A: > 16 µM (inactive)

Q: Which EC50, beta-catenin nuclear translocation induction (lower = more potent) does the source give for `CCN1/C(=C/C=C/c2oc3ccc4ccccc4c3[n+]2CC)Oc2ccc3ccccc3c21` here?
A: 5.18 µM

Q: Which EC50, beta-catenin nuclear translocation induction (lower = more potent) does the source give for `CCOC(=O)/C(=C/C=C1\Sc2cc(OCC)c(OCC)cc2N1CC)C(C)=O` here?
A: > 20 µM (inactive)

Q: With `Cc1cc(NCCOCCO)n2ncc(-c3ccc(Cl)cc3)c2n1` as the compound, how does the EC50, beta-catenin nuclear translocation induction (lower = more potent) read?
A: 8.01 µM

Q: Which EC50, beta-catenin nuclear translocation induction (lower = more potent) does the source give for `COc1ccc(/C=C(/NC(=O)c2cccc([N+](=O)[O-])c2)C(=O)O)cc1OC` here?
A: > 20 µM (inactive)

Q: With `CN1C(=O)/C(=C/c2ccc(N3CCCCCC3)o2)C(=O)NC1=S` as the compound, how does the EC50, beta-catenin nuclear translocation induction (lower = more potent) read?
A: 2.9 µM

Q: Which EC50, beta-catenin nuclear translocation induction (lower = more potent) does the source give for `CCCCn1c(O)c(/C=C/C=C/C=Nc2ccccc2)sc1=S` here?
A: 8.79 µM

From PubChem BioAssay AID1665 (Sanford-Burnham Center for Chemical Genomics, 2009)
